Laboratory results reported in PMC4855835 (Chemical communications (Cambridge, England), 2016).

Experiments:
[1] = Hydrogelation assay of self-assembly in water upon ALP addition; format: physicochemical; conditions: 1 mM, pH 7.4, ALP 3U/mL
Procedure, shortened: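 Self-assembly was screened by hydrogelation: the test compound at 1 mM in water, pH 7.4, was given alkaline phosphatase at 3 U/mL. The resulting state (gel, suspension or increased viscosity) was judged by eye. Nanostructures formed under the same conditions were imaged by TEM after 24 h.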

Saos-2 cells = test: Saos-2 cell viability with co-incubated ALP inhibitors or cell death inhibitors; format: cell-based, human; conditions: 48h; for effect of pan-caspase inhibitor zVAD-fmk on death of treated Saos-2 cells: 1p 20 μM, 2p 50 μM, 3p 20 μM, zVAD-fmk 45 μM; for effect of L-Phe on viability of treated Saos-2 cells / effect of levamisole on viability of treated Saos-2 cells: 1p 50 μM, 3p 50 μM, 2p 200 μM; for effect of L-Phe on viability of treated Saos-2 cells: L-Phe 1 mM; for effect of levamisole on viability of treated Saos-2 cells: levamisole 1 mM; for effect of necroptosis inhibitor Nec-1 on death of treated Saos-2 cells: Nec-1 50 μM
Procedure, shortened: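 Saos-2 cells were treated for 48 h with test compound plus an inhibitor. ALP inhibitors were levamisole 1 mM (tissue-nonspecific ALP) or L-phenylalanine 1 mM (placental ALP), with test compound at 50 or 200 µM. Death-pathway inhibitors were pan-caspase zVAD-fmk 45 µM or Nec-1 50 µM. Read-out was cell viability.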

[2] = test system: sarcoma osteogenic (Saos-2) cells; test: Cell viability of Saos-2 cells treated with precursors; format: cell-based, human; conditions: for concentration at which Saos-2 cells are inhibited: Fig. 4A and Fig. S6; for inhibitory activity at pH 8.0: hydrolysis of ester bond (Fig. S8)
Procedure, shortened: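 Saos-2 osteosarcoma cells, which overexpress alkaline phosphatase, were exposed to a range of test compound (phosphorylated peptide precursor) concentrations for 48 h. Viability was plotted as log-dose response curves, and IC90 was taken at 48 h. Human marrow stromal HS-5 cells served as the normal-cell comparison.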

Static light scattering = format: physicochemical; conditions: pH7.4 PBS buffer, before ALP
Procedure, shortened: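 Static light scattering was measured on test compound solutions (12.5–50 µM) in pH 7.4 PBS, before and 24 h after adding alkaline phosphatase (2 U/mL). Scattering angle was 30 degrees; read-out was scattered intensity.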

[3] = test system: sarcoma osteogenic (Saos-2) cells; conditions: read-out: IC50 of carboplatin; 72 h; cited from earlier work

In the case of `COC(=O)[C@@H](Cc1ccc(OP(=O)(O)O)cc1)NC(=O)[C@@H](Cc1ccccc1)NC(=O)[C@@H](Cc1ccccc1)NC(=O)Cc1ccc2ccccc2c1` [3p], the “state of the solution after addition of ALP” value (shortened to “state of the solution”) [1] is reported as “forms a suspension”, the “effect of pan-caspase inhibitor zVAD-fmk on death of treated Saos-2 cells” value (“effect of pan-caspase inhibitor zVAD-fmk” below) (Saos-2 cells) is reported as “only slightly protects” and the “effect of L-Phe on viability of treated Saos-2 cells” value (from here on “effect of L-Phe”) (Saos-2 cells) is reported as “unable to rescue the cells”. The “effect of levamisole on viability of treated Saos-2 cells” value (from here on “effect of levamisole”) (Saos-2 cells) was “increases the cell viability”, the “effect of necroptosis inhibitor Nec-1 on death of treated Saos-2 cells” value (Saos-2 cells) was “significantly protects” and the “concentration at which Saos-2 cells are inhibited” value [2] was ≥ 50 µM. The “inhibitory activity at pH 8.0” value [2] was “decreases”.
For `CNC(=O)[C@@H](Cc1ccc(OP(=O)(O)O)cc1)NC(=O)[C@@H](Cc1ccccc1)NC(=O)[C@@H](Cc1ccccc1)NC(=O)Cc1ccc2ccccc2c1` [1p], the “state of the solution” value [1] was “turns into a hydrogel”, the “effect of pan-caspase inhibitor zVAD-fmk” value (Saos-2 cells) was “only slightly protects” and the “effect of L-Phe” value (Saos-2 cells) was “unable to rescue the cells”. The “effect of levamisole” value (Saos-2 cells) was “increases the cell viability”, the “effect of necroptosis inhibitor Nec-1 on death of treated Saos-2 cells” value (Saos-2 cells) was “significantly protects” and the “concentration at which Saos-2 cells are inhibited” value [2] was ≥ 50 µM. For the same compound, the “inhibitory activity at pH 8.0” value [2] was “remains” and the “aggregation behaviour by SLS at 50 μM” value (Static light scattering) was “starts to aggregates”.
With `O=C(Cc1ccc2ccccc2c1)N[C@H](Cc1ccccc1)C(=O)N[C@H](Cc1ccccc1)C(=O)N[C@H](Cc1ccc(OP(=O)(O)O)cc1)C(=O)O` [4p] the “state of the solution” value [1] was “becomes more viscous” and the “concentration at which Saos-2 cells are inhibited” value [2] was “about 500 μM”.
For `N.N.O=C([O-])C1(C(=O)[O-])CCC1.[Pt+2]` [carboplatin], the IC50 [3] is given as 198 µM.
In the case of `NNC(=O)[C@@H](Cc1ccc(OP(=O)(O)O)cc1)NC(=O)[C@@H](Cc1ccccc1)NC(=O)[C@@H](Cc1ccccc1)NC(=O)Cc1ccc2ccccc2c1` [2p], the “state of the solution” value [1] is reported as “turns into a hydrogel”, the “effect of pan-caspase inhibitor zVAD-fmk” value (Saos-2 cells) is reported as “only slightly protects” and the “effect of L-Phe” value (Saos-2 cells) is reported as “unable to rescue the cells”. For the same compound, the “effect of levamisole” value (Saos-2 cells) was “increases the cell viability”, the “effect of necroptosis inhibitor Nec-1 on death of treated Saos-2 cells” value (Saos-2 cells) was “significantly protects” and the “concentration at which Saos-2 cells are inhibited” value [2] was ≥ 50 µM.
